Compounds with a hit are over-represented: about 2.5% of the library has one in this group of screens.
Efflux pump inh: inhibitors of Candida efflux pumps in yeast, primary screen, S. cerevisiae, Nile Red, multiplex; 0.44% of 330,000 active; inhibition, % at 10 µM; S. cerevisiae Candida pump triplex; AID 485275, 2010;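 active = plate passing quality check with inhibition over a set limit, or well fluorescence over plate mean plus 4 SD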;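 note: Nile Red retained in pooled yeast measured as flow cytometry median fluorescence; 0% = buffer negative control and 100% = Enniatin B positive control; higher means more Nile Red kept so more efflux inhibition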
MEKK3 PB1 HTS: modulators of MEKK3-MEK5 PB1 binding, primary screen, biochemical, wildtype MEKK3, multiplex bead flow cytometry, Alexa488-MEK5; bead-based flow cytometry, Alexa488-MEK5 binding to MEKK3; actives lie on both sides; 0 = blocked by unlabeled MEK5, 100 = vehicle; binding response (% of control), % at 10 µM; 1.4% of 290,000 active;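 active = binding response more than 3 SD above or below the average of its plate-row segment, actives on both sides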;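 note: Alexa488 bead fluorescence after subtracting the streptavidin-only scavenger bead signal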
MEKK2mut PB1 HTS: MEK5 binding signal on mutant MEKK2 PB1, primary screen, biochemical, multiplex bead flow cytometry, Alexa488-MEK5. Alexa488-MEK5 binding to MEKK2 mutant. percent response, % at 10 µM. 0.35% of 290,000 active; in the data active = percent response above about 24%, passing the limit was not always enough
ABCG2 block: ABCG2 efflux pump inhibitors, primary screen, multiplex with ABCB1, IgMXP3 cells, flow cytometry; Broad substrate specificity ATP-binding cassette transporter ABCG2 (Homo sapiens), Q9UNQ0; JC-1 efflux; inhibition, % at 6.6 µM; 0.1% of 190,000 active;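 active = inhibition above 80%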;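 note: 0% = DMSO and 100% = nicardipine control wells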
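Incubation: cells with compound and JC-1, 10 min at 25 °C, rotating, no wash / Test system: IgMXP3 (ABCG2) plus far-red-tagged CCRF-Adr (ABCB1) cells / Compound dosing: one concentration, 6.6 µM final / Also added: JC-1 fluorescent substrate / Evaluation: efflux inhibition in percent versus controls / Detection: flow cytometry, 530 nm JC-1 signal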
ABCB1 inh: ABCB1 efflux pump inhibitors, primary screen, cell-based, multiplex, flow cytometry, ABCG2 counter-screen; inhibition, % at 6.6 µM; CCRF-Adr cells, JC-1 efflux; AID 1326, 2008; 0.067% of 190,000 active; ATP-dependent translocase ABCB1 (Homo sapiens), P08183; in the data active = inhibition above about 40%;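 note: 0% = vehicle and 100% = reference inhibitor; higher value means more JC-1 retained so stronger ABCB1 efflux block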
Target sequence (P08183 whole entry, looked up): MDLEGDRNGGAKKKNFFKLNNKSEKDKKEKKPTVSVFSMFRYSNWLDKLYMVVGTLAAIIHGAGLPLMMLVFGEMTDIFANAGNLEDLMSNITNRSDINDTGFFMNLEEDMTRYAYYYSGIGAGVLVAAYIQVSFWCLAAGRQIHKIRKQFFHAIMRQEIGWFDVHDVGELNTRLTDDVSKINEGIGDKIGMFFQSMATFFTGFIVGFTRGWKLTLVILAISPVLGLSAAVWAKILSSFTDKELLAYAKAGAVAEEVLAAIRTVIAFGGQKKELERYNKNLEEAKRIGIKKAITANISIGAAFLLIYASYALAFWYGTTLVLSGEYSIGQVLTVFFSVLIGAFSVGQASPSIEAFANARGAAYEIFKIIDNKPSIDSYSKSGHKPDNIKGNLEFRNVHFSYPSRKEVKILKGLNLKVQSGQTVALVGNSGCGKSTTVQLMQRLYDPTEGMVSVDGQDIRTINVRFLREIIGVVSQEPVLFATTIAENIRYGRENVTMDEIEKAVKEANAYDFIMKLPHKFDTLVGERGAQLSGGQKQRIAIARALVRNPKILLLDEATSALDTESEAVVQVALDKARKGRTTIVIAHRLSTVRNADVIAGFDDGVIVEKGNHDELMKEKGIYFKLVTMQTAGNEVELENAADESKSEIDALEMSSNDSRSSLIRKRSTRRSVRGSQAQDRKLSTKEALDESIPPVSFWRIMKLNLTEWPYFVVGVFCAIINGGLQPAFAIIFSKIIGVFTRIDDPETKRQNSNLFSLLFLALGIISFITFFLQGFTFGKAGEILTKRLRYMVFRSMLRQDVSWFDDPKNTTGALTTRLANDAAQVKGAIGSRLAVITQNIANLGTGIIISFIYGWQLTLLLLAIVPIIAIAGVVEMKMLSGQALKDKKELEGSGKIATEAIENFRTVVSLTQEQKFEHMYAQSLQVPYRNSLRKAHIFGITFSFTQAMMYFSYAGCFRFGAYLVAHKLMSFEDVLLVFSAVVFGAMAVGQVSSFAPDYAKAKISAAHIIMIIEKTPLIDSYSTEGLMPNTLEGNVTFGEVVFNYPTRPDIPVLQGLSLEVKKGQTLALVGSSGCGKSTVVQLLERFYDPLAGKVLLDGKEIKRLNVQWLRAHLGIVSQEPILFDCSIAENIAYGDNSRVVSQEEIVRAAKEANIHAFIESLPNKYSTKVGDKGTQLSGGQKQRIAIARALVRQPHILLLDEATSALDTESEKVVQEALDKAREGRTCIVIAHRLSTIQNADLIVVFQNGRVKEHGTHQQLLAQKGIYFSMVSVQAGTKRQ
MEKK2 WT-MEK5: modulators of MEK5 binding to wildtype MEKK2, primary screen, biochemical, multiplex bead flow cytometry, Alexa488-MEK5. Mitogen-activated protein kinase kinase kinase 2 (Homo sapiens), Q9Y2U5. Alexa488-MEK5 binding to MEKK2 WT; actives lie on both sides. binding response (% of control), % at 10 µM. 1.1% of 290,000 active. AID 1531, 2009; in the data active = binding response below about 67% or above about 130%
MEKK2wt confirm: modulators of MEK5 binding to wildtype MEKK2, confirmation, biochemical, single concentration, multiplex bead flow cytometry | shares compounds with MEKK3 PB1 HTS | Alexa488-MEK5 binding to MEKK2 WT; actives lie on both sides | binding response (% of control), % at 10 µM | 2.4% of 5,900 active; in the data active = binding response below about 16% or above about 210%; inactive = in between
MEKK2mut confirm: mutant MEKK2 PB1-MEK5 binding signal retest – biochemical, single concentration, multiplex bead flow cytometry, confirmation | shares compounds with MEKK3 PB1 HTS | Alexa488-MEK5 binding to MEKK2 mutant | percent response, % at 10 µM | 2% of 5,900 active; in the data active = percent response mostly above about 71%, no sharp cut-off; inactive = mostly below about 38%;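 note: higher means compound restores mutant binding toward wildtype level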
MEKK3 confirm: MEKK3 wild-type PB1 binding to MEK5, inhibitors, confirmation, biochemical, bead multiplex flow cytometry, single concentration, wildtype; shares compounds with MEKK3 PB1 HTS; Alexa488-MEK5 binding to MEKK3; stronger effect = lower value; binding response (% of control), % at 10 µM; 1.8% of 5,900 active;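 active = binding response below 72% of control, or above a set upper limit, though filed actives all read lower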;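 note: 100% = DMSO only wells and 0% = binding blocked by excess unlabeled MEK5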
The depositor's hits bear a star; nt = not tested or not shown; [ ] = dose if it differs, or a comment.

SMILES	Efflux pump inh	MEKK3 PB1 HTS	MEKK2mut PB1 HTS	ABCG2 block	ABCB1 inh	MEKK2 WT-MEK5	MEKK2wt confirm	MEKK2mut confirm	MEKK3 confirm
O=C(C1=C[C@@H](c2coc3ccccc3c2=O)C[C@@H](OCc2ccc(CO)cc2)O1)N1CCOCC1	nt	82.0*[inhibitor]	1.0	4.0	0.5	101.0	97.0	-3.0	98.0
O=C(/C=C/c1ccccc1)N1CCC(N2CCC(C(=O)N3CCOCC3)CC2)CC1	-0.6	101.0	1.0	-0.1	0.4	106.0	nt	nt	nt
CC(NC(=O)c1ccc(F)cc1)C(c1cccs1)N1CCN(C)CC1 (centres undefined)	-0.2	95.0	-1.0	7.0	0.1	96.0	nt	nt	nt
COc1cc(C(=O)OC(C)CN2CCCCC2)cc(OC)c1OC (centres undefined)	0.0	99.0	-2.0	nt	nt	102.0	nt	nt	nt
CN1CCN(c2ccc(C(F)(F)F)cc2NC(=O)Nc2ccccc2)CC1	-0.2	109.0	18.0	nt	nt	150.0*	159.0	39.0	110.0
CCC1(c2ccccc2)NC(=O)N(CC(=O)Nc2ccc(Cl)c(S(=O)(=O)N3CCCCC3)c2)C1=O (centres undefined)	0.0	nt	nt	nt	nt	nt	nt	nt	nt
Cc1ccc(C2=NN(S(C)(=O)=O)C(c3ccc4nccnc4c3)C2)cc1 (centres undefined)	-0.1	94.0	6.0	6.1	-0.2	3.0*[inhibitor]	92.0	-11.0	89.0
O=C(CCn1cnc(-c2ccccc2)c1-c1ccccc1)N/N=C/c1ccc(O)cc1	0.3	77.0	2.0	1.3	0.7	95.0	nt	nt	nt
COCC(=O)O[C@]1(CCN(C)CCCc2nc3ccccc3[nH]2)CCc2cc(F)ccc2[C@@H]1C(C)C	0.1	118.0	19.0	nt	nt	172.0*	136.0	21.0	107.0
Cc1cc(-c2nn(-c3ccccc3F)cc2CNCCc2cnc[nH]2)c(C)s1	0.1	112.0	39.0	6.3	4.9	148.0*	130.0	17.0	106.0
CCOC(=O)CN(C#N)c1nc(C)cc(C)n1	0.1	102.0	-1.0	0.3	0.1	98.0	nt	nt	nt
Oc1ccccc1-c1nnc(COc2ccc(Cl)cc2Cl)o1	-0.2	96.0	0.0	0.1	-0.2	93.0	nt	nt	nt
CC(=O)Nc1nnc(SCC(=O)N2CCCc3ccccc32)s1	-0.1	88.0	-3.0	1.3	0.3	96.0	nt	nt	nt
COc1cc(-c2n[nH]c(=S)n2-c2cc(C(F)(F)F)ccc2Cl)cc(OC)c1OC	0.0	144.0*	0.0	-2.2	-0.7	108.0	100.0	-3.0	103.0
COc1ccccc1N(CC(=O)NC1CCCC1)C(=O)CCCC(=O)Nc1ccccn1	nt	102.0	-2.0	nt	nt	101.0	nt	nt	nt
CCS(=O)(=O)Nc1cccc(C2=NN(S(=O)(=O)c3ccccc3)C(c3cccs3)C2)c1 (centres undefined)	-0.2	21.0*[inhibitor]	106.0*	-1.4	-0.1	nt	96.0	-10.0	95.0
CN(C)c1ccc(C2CC(=O)C=C(Nc3ccccc3N)C2)cc1 (centres undefined)	-0.1	100.0	-4.0	nt	nt	103.0	nt	nt	nt
Cc1c(C2=CCN(S(=O)(=O)c3ccc(Br)cc3)CC2)c2ccccc2n1C	-0.1	101.0	0.0	-1.1	0.1	103.0	nt	nt	nt
COc1ccc2c(C)c(C)c(=O)oc2c1OC	-0.1	2.0*[inhibitor]	-26.0	19.1	0.4	0.0*[inhibitor]	104.0	-1.0	101.0
O=C(COc1ccccc1Cl)Nc1nnc(S(=O)(=O)N2CCCCCC2)s1	-0.3	102.0	3.0	nt	nt	100.0	nt	nt	nt
CCc1cc(C(=O)N=Nc2c(O)[nH]c3c(Br)cc(Br)cc23)c2ccccc2n1	0.1	139.0*	0.0	0.5	1.4	106.0	87.0	-6.0	100.0
O=C1CCCC2=C1C(c1ccc(O)cc1)c1c(ccc3ccccc13)N2 (centres undefined)	0.0	101.0	-1.0	4.9	1.5	97.0	nt	nt	nt
CCOc1cc(/C=N/O)cc(Br)c1OCC	0.0	124.0*	6.0	1.5	0.6	100.0	103.0	0.0	102.0
CCOC(=O)CNC(=O)N(CCOC)CC1CCCN(C2Cc3ccccc3C2)C1 (centres undefined)	-0.2	103.0	4.0	nt	nt	105.0	nt	nt	nt
O=C1c2cccc3c(N4CCCCC4)ccc(c23)C(=O)N1c1cccc(O)c1	0.3	100.0	-2.0	3.4	0.9	91.0	nt	nt	nt
SMILES	Efflux pump inh	MEKK3 PB1 HTS	MEKK2mut PB1 HTS	ABCG2 block	ABCB1 inh	MEKK2 WT-MEK5	MEKK2wt confirm	MEKK2mut confirm	MEKK3 confirm
O=C(COC(=O)C1CC2CCCC(C1)C2=O)NNC(=O)c1ccccc1F (centres undefined)	0.1	nt	nt	nt	nt	nt	nt	nt	nt
COc1ccc(-[n+]2c(C)cc(/C=C3\Sc4ccccc4N3C)cc2C)cc1	0.1	71.0*[inhibitor]	-5.0	6.0	-0.6	29.0*[inhibitor]	61.0	-22.0	88.0
C/C(=N/NC(=O)c1ccncc1)c1cc2ccc(O)cc2oc1=O	1.6	103.0	16.0	9.3	-0.1	156.0*	88.0	-9.0	91.0
COc1cccc(/C=N/NC(=O)C(=O)Nc2ccccc2OC(F)(F)C(F)F)c1	-0.2	149.0*	1.0	16.5	0.1	111.0	104.0	7.0	104.0
COc1ccc(C2=NN(C(=O)c3cccs3)C(c3ccccc3O)C2)cc1 (centres undefined)	0.0	50.0*[inhibitor]	-15.0	20.0	0.1	48.0	90.0	-8.0	96.0
Cn1cnnc1Sc1ccc(C(=O)OCC(=O)Nc2cc(Cl)cc(Cl)c2)cc1[N+](=O)[O-]	-0.6	137.0*	3.0	-4.0	-0.6	119.0	124.0	15.0	99.0
CCOC(=O)c1c(NC(=O)C2CCCN(S(=O)(=O)c3ccc(C)cc3)C2)sc2c1CCCC2 (centres undefined)	0.1	141.0*	1.0	3.8	1.2	107.0	94.0	-2.0	101.0
FC(F)(F)c1cccc(NC(=S)NCC(c2cccnc2)N2CCOCC2)c1 (centres undefined)	0.0	135.0*	0.0	-10.3	-1.6	101.0	102.0	-7.0	102.0
O=S(=O)(NC1CCCCC1)c1ccc(Cl)nc1	-0.3	100.0	-2.0	3.6	0.8	101.0	nt	nt	nt

Source: PubChem BioAssay (NMMLSC)
